Converted amounts (≈) assume the structure as drawn. The source made the active and inactive calls. The calls are words filed in the database; no cut-off is given here.
Key:
HT-29 = assay: Antiproliferative activity against human HT-29 cells after 72 hrs by MTT assay; assay type: functional, cell-based; conditions: HT-29, 72 h
In short: (§1)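 Cells seeded at 5 × 10^3 per well and cultured 24 h before compound addition at varied concentrations, then grown a further 72 h; 0.5% DMSO as solvent control. MTT (5mg/ml solution) added for 4 h, formazan dissolved in DMSO, absorbance read at 570nm. Each treatment in triplicate; Mean ± SD.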

PC-3 = assay: Antiproliferative activity against human PC3 cells after 72 hrs by MTT assay; assay type: functional, cell-based; conditions: PC-3, 72 h; in short: as §1
U-251 [1] = assay: Potency index, ratio of napabucasin IC50 to test compound IC50 for human U251 cells; assay type: functional
HepG2 [2] = assay: Potency index, ratio of napabucasin IC50 to test compound IC50 for human HepG2 cells; assay type: functional
[3] = Aqueous solubility of the compound in water at 2 mg after 24 hrs by HPLC analysis; assay type: physicochemical
In short: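 Aqueous solubility measured by HPLC against calibration standards at 15–125 µg/mL. Values are the mean of at least three determinations ± SD.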

CT26 = assay: Antitumor activity against mouse CT26 cells implanted in BALB/c mouse assessed as tumor growth inhibition at 50 mg/kg, po administered once daily measured every 3 days relative to control; assay type: functional; conditions: 72 h, read-out: TGI
In short: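 Male BALB/c mice, 6 weeks old, given 1 × 10^6 CT-26 cells subcutaneously in the right flank. At about 70 mm3 tumour volume, randomized into groups of five and dosed orally once daily with 50mg/kg or vehicle (5% NMP in PEG 400). Tumours measured by caliper every 3 days, V = ab^2/2. Tumours weighed at sacrifice. TGI computed from mean tumour weights. T/C computed as mean RTV (Vt/V0) treated over control.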

[4] = Toxicity in BALB/c mouse implanted with mouse CT26 cells assessed as change in body weight at 50 mg/kg, po administered once daily; assay type: organism-based; conditions: in vivo
In short: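 Mice bearing subcutaneous CT-26 tumours, five per group, given 50mg/kg orally each day in 5% NMP/PEG 400, with an equal-volume vehicle control group. Body weight and behaviour monitored over the treatment period.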

[5] = Cardiotoxicity in BALB/c mouse implanted with mouse CT26 cells assessed as effect on heart morphology by measuring cell inflammation at 50 mg/kg, po administered once daily by H and E staining based histopathological analysis; assay type: toxicity, organism-based; conditions: in vivo
In short: (§2)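 CT-26 subcutaneous flank tumour model in male BALB/c mice, five per group, dosed orally at 50mg/kg daily in 5% NMP/95% PEG 400 versus vehicle. After treatment, heart, liver, spleen, lung and kidney collected, sectioned and stained with H&E for histological examination.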

[6] = Hepatotoxicity in BALB/c mouse implanted with mouse CT26 cells assessed as effect on liver morphology by measuring necrosis at 50 mg/kg, po administered once daily by H and E staining based histopathological analysis; assay type: toxicity, organism-based; conditions: in vivo; in short: as §2
[7] = Toxicity in BALB/c mouse implanted with mouse CT26 cells assessed as effect on spleen morphology by measuring edema at 50 mg/kg, po administered once daily by H and E staining based histopathological analysis; assay type: organism-based; conditions: in vivo; in short: as §2
[8] = Toxicity in BALB/c mouse implanted with mouse CT26 cells assessed as effect on spleen morphology by measuring necrosis at 50 mg/kg, po administered once daily by H and E staining based histopathological analysis; assay type: organism-based; conditions: in vivo; in short: as §2
[9] = Toxicity in BALB/c mouse implanted with mouse CT26 cells assessed as effect on lung morphology by measuring cell inflammation at 50 mg/kg, po administered once daily by H and E staining based histopathological analysis; assay type: organism-based; conditions: in vivo; in short: as §2
[10] = Toxicity in BALB/c mouse implanted with mouse CT26 cells assessed as effect on lung morphology by measuring edema at 50 mg/kg, po administered once daily by H and E staining based histopathological analysis; assay type: organism-based; conditions: in vivo; in short: as §2
[11] = Toxicity in BALB/c mouse implanted with mouse CT26 cells assessed as effect on kidney morphology by measuring cell inflammation at 50 mg/kg, po administered once daily by H and E staining based histopathological analysis; assay type: organism-based; conditions: in vivo; in short: as §2
[12] = Toxicity in BALB/c mouse implanted with mouse CT26 cells assessed as effect on kidney morphology by measuring necrosis at 50 mg/kg, po administered once daily by H and E staining based histopathological analysis; assay type: organism-based; conditions: in vivo; in short: as §2
[13] = target: T1, Signal transducer and activator of transcription 3 (Homo sapiens, UniProt P40763); assay: Inhibition of STAT3 phosphorylation at Y705 residue in human HepG2 cells at 400 nM after 24 hrs by Western blot analysis; assay type: cell-based
T1 sequence (P40763 whole entry): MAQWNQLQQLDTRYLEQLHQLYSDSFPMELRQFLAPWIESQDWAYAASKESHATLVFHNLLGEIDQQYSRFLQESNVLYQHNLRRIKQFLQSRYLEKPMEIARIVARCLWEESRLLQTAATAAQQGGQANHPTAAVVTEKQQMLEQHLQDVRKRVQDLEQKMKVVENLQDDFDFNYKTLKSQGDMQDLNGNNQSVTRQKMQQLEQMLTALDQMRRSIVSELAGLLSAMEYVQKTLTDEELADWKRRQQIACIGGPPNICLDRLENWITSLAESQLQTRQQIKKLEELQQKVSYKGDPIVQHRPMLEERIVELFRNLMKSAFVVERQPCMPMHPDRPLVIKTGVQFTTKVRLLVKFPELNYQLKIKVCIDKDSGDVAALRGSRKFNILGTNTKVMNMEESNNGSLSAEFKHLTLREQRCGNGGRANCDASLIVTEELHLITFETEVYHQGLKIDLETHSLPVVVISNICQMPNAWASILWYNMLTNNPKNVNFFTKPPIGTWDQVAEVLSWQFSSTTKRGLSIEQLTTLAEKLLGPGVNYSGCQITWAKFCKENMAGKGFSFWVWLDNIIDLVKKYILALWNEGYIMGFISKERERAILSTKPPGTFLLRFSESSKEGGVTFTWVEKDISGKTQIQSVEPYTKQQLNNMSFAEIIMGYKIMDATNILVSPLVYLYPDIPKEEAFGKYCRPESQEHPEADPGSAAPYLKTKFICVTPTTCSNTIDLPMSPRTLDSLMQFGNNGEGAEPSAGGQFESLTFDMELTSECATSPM
In short: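 Cells treated 24 and 48 h. Lysed in RIPA with protease inhibitors, protein quantified by BCA, equal amounts run on 10% SDS-PAGE and transferred to PVDF. Blocked in 5% milk, probed overnight at 4 °C with anti-total STAT3, anti-p-STAT3 (Tyr705) and GAPDH antibodies. ECL detection.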

HepG2 [14] = assay: Decrease in total STAT3 expression in human HepG2 cells at 400 nM after 24 hrs by DAPI staining based immunofluorescence microscopic analysis; assay type: ADME, cell-based; conditions: hepg2, 24 h, 0.4 µM
In short: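 HepG2 cells treated 24 h, stained with the same anti-total STAT3 antibody as the blots, nuclei counterstained with DAPI. Imaged on an inverted microscope with a 20× objective.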

U-251 [15] = assay: Decrease in total STAT3 level in human U251 cells at 200 nM after 24 to 48 hrs by sandwich-ELISA; assay type: ADME, cell-based; conditions: u-251, 0.2 µM
In short: (§3)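 Cells treated 24 or 48 h. Whole-cell lysates made in lysis buffer with protease inhibitor cocktail. Total STAT3 and p-STAT3 Y705 measured by sandwich ELISA. Three repeats; groups compared with control by paired t-test; means ± S.D.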

HepG2 [16] = assay: Decrease in total STAT3 level in human HepG2 cells at 400 nM after 24 to 48 hrs by sandwich-ELISA; assay type: ADME, cell-based; conditions: hepg2, 0.4 µM; in short: as §3
[17] = target: T1, Signal transducer and activator of transcription 3; assay: Inhibition of STAT3 phosphorylation at Y705 residue in human U251 cells at 200 nM after 24 to 48 hrs by sandwich-ELISA; assay type: cell-based; in short: as §3
[18] = target: T1, Signal transducer and activator of transcription 3; assay: Inhibition of STAT3 phosphorylation at Y705 residue in human HepG2 cells at 400 nM after 24 to 48 hrs by sandwich-ELISA; assay type: cell-based; in short: as §3
[19] = target: T1, Signal transducer and activator of transcription 3; assay: Inhibition of biotin-labelled DNA probe binding to recombinant N-terminal FLAG-tagged STAT3 (unknown origin) expressed in HEK293 cells at 100 to 200 nM by EMSA; assay type: cell-based
In short: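 HEK293T cells transiently transfected with N-terminal FLAG-STAT3 (10 µg per 10 cm dish) and harvested at 48 h. STAT3 purified on anti-FLAG magnetic beads and eluted with FLAG peptide (200 µg/mL). Chemiluminescent EMSA with biotin-labelled STAT3 probe, 5 µL protein and 1 µL probe per lane. Cold-probe and anti-STAT3 antibody lanes included.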

[20] = target: T1, Signal transducer and activator of transcription 3; assay: Binding affinity to recombinant N-terminal His-tagged STAT3 (unknown origin) expressed in baculovirus infected Sf9 insect cells by SPR analysis
In short: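 STAT3 made by baculovirus: bacmid generated in Sf9, virus amplified in Sf9, protein expressed in High Five cells. Purified on Ni-NTA and by gel filtration (>90% pure). Amine-coupled to a CM5 chip. Compound run at 18.75–600 nM in 5% DMSO/PBS on Biacore X100. KD taken from equilibrium fit.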

## O=C(NCCN1CCCCC1)c1cc2c(o1)C(=O)c1ccccc1C2=O
HT-29
  IC50: 70 nM
PC-3
  IC50: 4130 nM
U-251 [1]
  Ratio IC50: >10
HepG2 [2]
  Ratio IC50: >10
[3]
  solubility at 24 h: 201 µM (≈ 70.8 µg/mL)
CT26
  inhibition in vivo at 50 mg/kg: 63%
[4]
  Activity: Non-Toxic
[5]
  Activity: Non-Toxic
[6]
  Activity: Non-Toxic
[7]
  Activity: Non-Toxic
[8]
  Activity: Non-Toxic
[9]
  Activity: Non-Toxic
[10]
  Activity: Non-Toxic
[11]
  Activity: Non-Toxic
[12]
  Activity: Non-Toxic
[13]
  inhibition: Active
HepG2 [14]
  Activity: Toxic
U-251 [15]
  Activity: Toxic
HepG2 [16]
  Activity: Toxic
[17]
  inhibition: Active
[18]
  inhibition: Active
[19]
  inhibition: Active
[20]
  Kd: 110 nM

— ChEMBL document CHEMBL4382247, “A novel series of napabucasin derivatives as orally active inhibitors of signal transducer and activator of transcription 3 (STAT3)” (Eur J Med Chem, 2019)
